MrgX1 allo act: positive allosteric modulators of MrgX1, primary screen, HEK293 cells, Fluo-4 calcium flux | Mas-related G-protein coupled receptor member X1 (Homo sapiens), Q96LB2 | FDSS; active compounds read high | B-score at 10 µM | 310,000 tested, 0.63% active | AID 588675, 2011;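 active = plate-corrected calcium response at least 3 library SD above typical, normal starting fluorescence, not activating the receptor alone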;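 also: compound read alongside a low EC10 to EC30 dose of BAM8-22 agonist; peak minus trough fluorescence over baseline measured at the second addition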
Target sequence (Q96LB2 whole entry, looked up): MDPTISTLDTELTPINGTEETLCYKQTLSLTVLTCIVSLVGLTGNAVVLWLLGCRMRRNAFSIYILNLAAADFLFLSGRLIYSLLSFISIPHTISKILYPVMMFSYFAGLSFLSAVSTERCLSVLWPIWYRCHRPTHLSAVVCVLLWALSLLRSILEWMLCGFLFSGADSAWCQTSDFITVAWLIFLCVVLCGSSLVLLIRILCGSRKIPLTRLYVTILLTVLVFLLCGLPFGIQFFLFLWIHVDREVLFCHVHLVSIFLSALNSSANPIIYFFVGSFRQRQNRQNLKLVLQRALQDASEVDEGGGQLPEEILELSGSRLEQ
RGS4 inh: RGS4 inhibitors, primary screen, cell-based, HEK293 M3R inducible RGS4, calcium flux | 310,000 tested, 0.45% active | Regulator of G-protein signaling 4 (Homo sapiens), P49798 | Fluo-4 calcium flux; active compounds read high; triggered by carbachol at its EC20 | B-score at 10 µM | AID 463165, 2010;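 active = B-score, a plate-corrected calcium signal, over three deviations above library mean, with baseline fluorescence within five deviations of library mean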;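 also: RGS4 expression induced by doxycycline in cells with stable M3 receptor; B-score is computed from the integrated fluorescence ratio over baseline after carbachol; higher B-score means a larger calcium signal and so more RGS4 inhibition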
Target sequence (P49798 whole entry, looked up): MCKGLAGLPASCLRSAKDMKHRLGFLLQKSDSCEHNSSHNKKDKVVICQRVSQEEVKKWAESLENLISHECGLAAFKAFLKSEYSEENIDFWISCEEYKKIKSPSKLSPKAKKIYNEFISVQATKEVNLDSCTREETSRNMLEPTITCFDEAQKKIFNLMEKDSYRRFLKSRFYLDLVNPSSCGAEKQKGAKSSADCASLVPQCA
RGS4 pot: RGS4 potentiators or activators, primary screen, cell-based, HEK293 M3R inducible RGS4, calcium flux; B-score at 10 µM; 310,000 tested, 0.92% active; carbachol calcium flux Fluo4; active compounds read low; AID 463111, 2010;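 active = B-score of the integrated calcium signal more than 4 SD below the library mean, with starting fluorescence not abnormally high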;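 also: negative B-score means reduced calcium response which marks RGS4 activation or potentiation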
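test system = M3R-expressing HEK293 line, RGS4 induced by doxycycline | probe or stimulus = carbachol at ECmax as muscarinic agonist stimulus | timing = dye loading 30 min 37 °C, buffer rest 30 min RT | signal = calcium dye Fluo4 fluorescence | evaluation = B score from integrated fluorescence ratio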
MrgX1 ag: agonists of human MrgX1 receptor, primary screen, HEK293 cells, Fluo-4 calcium flux | 310,000 tested, 0.44% active | B-score at 10 µM | Fluo-4 calcium fluorescence, agonist mode; active compounds read high | AID 588627, 2011;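 active = calcium response B-score plate-corrected fluorescence ratio at least 3 library SD, with starting fluorescence B-score inside 5 SD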
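Test system: Stable human MrgX1 HEK293 cell line | Schedule: Overnight plating before 1 h dye loading | Read-out basis: Baseline-normalised fluorescence change ratio, B-scored | Detection: Kinetic calcium dye fluorescence, Fluo-4 NW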
MrgX1 antagonist: antagonists of human MrgX1 receptor, primary screen, HEK293 cells, Fluo-4 calcium flux; Mas-related G-protein coupled receptor member X1 (Homo sapiens), Q96LB2; BAM8-22 antagonism; active compounds read low; B-score at 10 µM; 310,000 tested, 1.3% active; AID 588676, 2011;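 active = calcium-response B-score plate-corrected more than 3 library SD below zero, starting fluorescence within 5 deviations, no agonist response on first addition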;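 also: peak minus trough fluorescence over baseline after final BAM8-22 challenge near maximal dose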
MrgX1 antag conf: MrgX1 receptor antagonists, duplicate retest, confirmation, HEK293 cells, Fluo-4 calcium flux; 2,300 tested, 19% active; BAM8-22 calcium flux; active compounds read low; remaining BAM8-22 calcium response % of control (active compounds read low), % at 10 µM; AID 602420, 2012; shares compounds with MrgX1 antagonist;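 active = remaining agonist calcium response no higher than 100% minus 3 SD of agonist-only control wells, with starting fluorescence near control levels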;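 also: agonist BAM8-22 given at a near maximal EC90 to ECmax level; peak minus minimum fluorescence divided by baseline after agonist addition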
HEK293 Ca flux: nonspecific calcium signal in parental HEK293, confirmation, counter-screen for MrgX1 antagonist project, parental HEK293 cells, Fluo-4 calcium flux; Fluo-4 calcium fluorescence, FDSS; fluorescence ratio F(max-min)/F0 at 10 µM; AID 624111, 2012; shares compounds with MrgX1 antagonist; 4,000 tested, 2% active;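 active = duplicate-averaged calcium fluorescence ratio at least three times the standard deviation of buffer wells, a nonspecific response in parental cells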
HEK293 Ca counter: calcium response in parental HEK293 cells, primary screen, counter-screen for MrgX1 allosteric activator project, cell-based, Fluo-4 calcium flux, duplicate; shares compounds with MrgX1 antagonist; Fluo-4 fluorescence ratio; active compounds read high; fluorescence ratio F(max-min)/F0 at 10 µM; 4,000 tested, 0.4% active;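 active = calcium fluorescence ratio, averaged over duplicates, at least 3 SD of the buffer-well ratio, meaning a nonspecific response in receptor-free cells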;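 also: untransfected parental HEK293 lacking MrgX1 used as counterscreen for MrgX1 allosteric activators; fluorescence change taken during the second addition on a kinetic imager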
HEK293 Ca cntr2: calcium response in parental HEK293 cells, primary screen, counter-screen for MrgX1 agonist project, cell-based, Fluo-4 calcium flux, duplicate, agonist mode. shares compounds with MrgX1 antagonist. Fluo-4 calcium fluorescence (FDSS); active compounds read high. fluorescence ratio F(max-min)/F0 at 10 µM. 4,000 tested, 8.7% active. AID 624115, 2012;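 active = calcium fluorescence ratio at least three times the spread of buffer wells, meaning a non-specific response in parental cells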
An asterisk follows results filed as active; i = inactive; . = no result given; ! = repeats disagree. Hits are enriched below; roughly 3.5% of the tested compounds scored in any of these assays.

SMILES	MrgX1 allo act	RGS4 inh	RGS4 pot	MrgX1 ag	MrgX1 antagonist	MrgX1 antag conf	HEK293 Ca flux	HEK293 Ca counter	HEK293 Ca cntr2
Cc1ccc(S(=O)(=O)NCC(=O)N2CCN(c3ccc(F)cc3)CC2)cc1	i	i	i	i	i	.	.	.	.
COc1ccc(-c2cc(=O)oc3c(C)c(O)ccc23)cc1	i	i	i	i	i	.	.	.	.
CC(Oc1ccccc1Cl)c1nnc(N)s1 (stereo not given)	i	i	i	i	-7.8*	i	i	i	i
N#C/C(=C/Nc1ccccc1F)S(=O)(=O)c1ccc(Cl)cc1	i	i	i	i	i	.	.	.	.
C=CCc1c(C)nc2c(C(=O)O)cnn2c1C	i	i	i	i	-4.6*	i	i	i	i
CC(C)OC(=O)CSc1nc2c(c(C3CC=CCC3)c1C#N)CCC2 (stereo not given)	i	i	i	i	-6.2*	i	i	i	i
COc1ccc(C(c2nnnn2Cc2ccccc2)N2CCN(c3ccccc3)CC2)cc1 (stereo not given)	i	i	i	i	i	.	.	.	.
O=C1c2ccccc2C(=O)N1CC(O)CN1CCOCC1 (stereo not given)	i	i	i	i	-5.2*	i	i	i	i
Cc1cccc(C(=O)NCc2nnc(SCc3ccc(F)cc3)n2C)c1	i	i	i	i	-4.8*	i	i	i	i
CCOC(=O)c1ccc(NC(=S)NCCc2ccccc2F)cc1	i	i	i	i	-6.2*	67%*	i	i	i
Cc1ccc(-n2cc(-c3ccccc3)c3c(N4CCN(C)CC4)ncnc32)cc1	i	i	i	i	i	.	.	.	.
O=C(N/N=C/c1cccc(OC(=O)N2CCOCC2)c1)c1cccs1	i	i	i	i	i	.	.	.	.
Cc1cc(C)n(-c2ccc(C(=O)Oc3ccc4c(c3)OCO4)cc2)n1	i	i	i	i	-6.7*	i	i	i	i
CC(=O)N(NC(=O)c1ccc(C)cc1)C1CC(=O)N(c2ccccc2Cl)C1=O (stereo not given)	i	i	i	i	i	.	.	.	.
CC1c2[nH]c3ccccc3c2CCN1C(=O)Nc1ccccc1 (stereo not given)	i	i	i	i	-7.5*	i	i	i	i
COCCNC(=O)c1ccc2c(=O)n(CCOC)c(=O)[nH]c2c1	i	i	i	i	-6.2*	i	i	i	i
CN(C)Cc1nc2c(c(=O)[nH]1)C1(CCCCC1)Cc1ccccc1-2	i	i	i	i	i	.	.	.	.
Cc1ccc(Cn2nnc(C(=O)Nc3cc(C)ccc3C)c2N)cc1	i	i	i	i	-4.6*	i	i	i	i
CC(C)COc1ccc(C(=O)CCN2CCCCC2)cc1	i	i	i	i	i	.	.	.	.
CC1CCCN(C(=O)CSc2cnc3ccccc3n2)C1 (stereo not given)	i	i	i	i	i	.	.	.	.
COc1ccc(-c2csc(/C(C#N)=C\c3ccc(O)c([N+](=O)[O-])c3)n2)cc1OC	i	i	i	i	-11*	41%*	i	i	i
O=C(O)CSc1nnc(CNc2cccc(C(F)(F)F)c2)n1Cc1ccco1	i	i	i	i	-7.4*	79%*	i	i	i
O=C(CCS(=O)(=O)Cc1ccccc1)NC1CCCCC1	i	i	i	i	-4.9*	i	i	i	i
CC(=O)Nc1ccc(S(=O)(=O)NNC(=O)c2cccc([N+](=O)[O-])c2)cc1	i	i	i	i	i	.	.	.	.
O=C(Nc1ccc2c(c1)OCCO2)c1cc(-c2ccccc2)nc2ccccc12	i	i	i	i	-5*	i	i	i	i
SMILES	MrgX1 allo act	RGS4 inh	RGS4 pot	MrgX1 ag	MrgX1 antagonist	MrgX1 antag conf	HEK293 Ca flux	HEK293 Ca counter	HEK293 Ca cntr2
CC(C)c1ccc(NC(=O)COc2ccc(F)cc2C(=O)c2cnn(-c3ccccc3)c2)cc1	i	i	i	i	-5.3*	i	i	i	i
CC(C)C[C@@]12C(=O)N(c3cccc(F)c3)C(=O)N1[C@H](c1ccc(Cl)cc1)[C@@H]1C(=O)N(C3CCCCC3)C(=O)[C@@H]12	i	i	i	i	i	.	.	.	.
O=C(Cn1cc2c(n1)CCCC2)N1CCc2ccccc21	i	i	i	i	-7.1*	i	i	i	i
CCOC(=O)CSc1ncnc2c1c(-c1ccccc1)cn2-c1ccc(OC)cc1	i	i	i	i	-5.8*	71%*	i	i	i
CSCC[C@H](NC(=O)OC(C)(C)C)C(=O)NCC1CCC(C(=O)N[C@@H](Cc2ccccc2)C(=O)O)CC1 (stereo not given in full)	i	i	i	i	i	.	.	.	.
Cc1cccc(/C=N/NC(=O)c2ccncc2)n1	i	i	i	i	i	.	.	.	.
Cc1ccc(NC(=O)Cc2c(Cl)cccc2Cl)cc1S(=O)(=O)N(C)C	i	i	i	i	-19*	i	i	i	i
Cc1ccc(C)c(N2CCN(C(=O)c3ccc(NC4=NC5CS(=O)(=O)CC5S4)cc3)CC2)c1 (stereo not given)	i	i	i	i	i	.	.	.	.
CCN(CC)CCC(=O)N1c2ccccc2Sc2ccc(Cl)cc21	i	i	i	i	i	.	.	.	.
N#CCCCSc1nnnn1-c1cccc(Cl)c1	i	i	i	i	-5.8*	i	i	i	i
O=C(/C=C/NNC(=O)c1ccc(Br)cc1)c1ccccc1	i	i	i	i	i	.	.	.	.
CC(=O)Nc1sc(N/N=C/c2ccccc2)nc1-c1ccc(C)cc1	i	i	i	i	i	.	.	.	.
CN(C)S(=O)(=O)N(CC(=O)Nc1ccc(F)c(F)c1)c1ccccc1	i	i	i	i	-6.1*	i	i	i	i
